The series has as its system MS2 coat protein. The series can be described thus: apparent Kd, MS2 coat protein; higher = weaker binding; RNA-MaP array; FMN 200 µM where present. The gist of the method: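 Stalled E. coli RNA polymerase transcribed each design on Illumina sequencing-chip clusters. The clusters were titrated with SNAP-549-labelled MS2 coat protein, starting at 0.7 or 1.5 nM and doubling up to 3 µM, first without ligand and then with constant ligand, in 100 mM Tris-HCl pH 7.5, 80 mM KCl, 4 mM MgCl2, BSA, DTT, yeast tRNA and Tween-20. Green signal was normalised to red-channel RNA signal and to the control-cluster median Fmax. The apparent Kd is the median of filtered binding-curve fits made for each cluster.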

The mark [1] stands for this setting: designed as: ON switch for flavin mononucleotide, no ligand.
[2] abbreviates: ligand present: flavin mononucleotide, designed as: ON switch for flavin mononucleotide.
The mark [3] stands for this setting: designed as: OFF switch for flavin mononucleotide, no ligand.
Where [4] appears, read: ligand present: flavin mononucleotide, designed as: OFF switch for flavin mononucleotide.

Turning to “UUAUCUCAUGAGAAGGACAUGAGGAUCACCCAUGUAGGAUAUCAUGGGUCAGUGGAAUUGAAUCUUCGGAUUCAAUAACUCUAC”, the “apparent Kd” value came out at 0.0725 µM under setting [1] and 0.0119 µM under setting [2].
Take “UCCUAGCUAGGAUAUACCCAGGGUUUGUUCUCUAACAAAACACAUGAGGAUCACCCAUGUAGAAGGAGCCGGGA”: the “apparent Kd” value by setting is: under setting [3], 0.0769 µM; under setting [4], 0.0708 µM.
For “CUCACGUUAGUAGGAUAUCCGACAUGAGGAUCACCCAUGUCACUACGCCUCAAGGGAAGGCGUAAGGAGAAGGGCUGAUAAAUA”, the “apparent Kd” value by setting is: under setting [1], 0.254 µM; under setting [2], 0.156 µM.
Take “GCCGGAUUUGUGAGGAUAUACCUAUGGAUACAUAGGUAGAAGGCACAUGAGGAUCACCCAUGUUCCUCACCGGC”: the “apparent Kd” value under setting [3] stood at 0.033 µM and the “apparent Kd” value under setting [4] came to 0.288 µM.
Consider “GUCAGCUCGUGAGGAUAUACAACACUUCUUCGGCAGUGUAUUAAGAUCACAUGAGGAUCACCCAUGUAGAAGGCACGAGCUGAU”, for which the “apparent Kd” value was 0.0141 µM under setting [3] and 0.231 µM under setting [4].
“UCGAGCAGGGAAUGGACGCUGAAGUAGGAUAUCCGCGUGGCCGUCCACAUGAGGAUCACCCAUGUGGAGAAGGGCUACAGCGAA”: the “apparent Kd” value is 0.0055 µM under setting [3] and 0.00563 µM under setting [4].
Take “GGAUGACAAAGUCAUCCAAUACGAACAUGAGGAUCACCCAUGUAGGAUAUCGUACUCAAAGAGUACGAGAAGGACAUGUGCCUU”: the “apparent Kd” value is, setting by setting: under setting [3], 0.0376 µM; under setting [4], 0.236 µM.
As for “UCCCGGGUGCAGAAGGGAUAGGCCUAUUUUCGUGGUAUCCAAACCUUACAUGAGGAUCACCCAUGUCAGGAUAUGCCCACGGGA”, the “apparent Kd” value by setting is: under setting [3], 0.00447 µM; under setting [4], 0.00496 µM.
The matching figures for “AUCAGCUCGUCAGGAUAUACAUGAUAGAUCGAUUAAUUAAUUAAUUUAACAUGAGGAUCACCCAUGUAGAAGGGACGAGCUGAU”: 0.0685 µM and 0.0674 µM.
In the case of “AUGGGUUAAGGAGGAUAUAGAGGGAGGAGUAGACAUGAGGAUCACCCAUGUAUUUAAUUAGUUUACUAGAAGGCUUGUGAUUGU”, the “apparent Kd” value reads like this: under setting [1], 0.056 µM; under setting [2], 0.0757 µM.
The matching figures for “GGCGAACAGGCUAACAUGAGGAUCACCCAUGUGGACUCAUGGUAGGAUAUCGGGAAGGAGGAAACCGAGAAGGGCCGGUGAGCC”: 0.061 µM and 0.0341 µM.
For the sequence “UAAAUGUGAGGAUAUUCGUUGAACUCGGAGACGAGUUUAACGGAGAAGGCACAUGAGGAUCACCCAUGUUCCUU”, the “apparent Kd” value worked out at 0.0204 µM under setting [3] and 0.211 µM under setting [4].
“ACUGGCUUGCAGAAGGGUGACAUGAGGAUCACCCAUGUAGCGGGCCGGCGUAAAGUCAGCGCGCCACAGGAUAUGCAGGCCUCG”: the “apparent Kd” value under setting [1] stood at 0.074 µM and the “apparent Kd” value under setting [2] was found to be 0.0452 µM.
As to “UGGAACGUGUCAGGAUAUACAUGAGGAUCACCCAUGUAUAGGAAAUAGGCAGGGUCUCUUGCAUAGUAGAAGGGACGCGAUUGC”, the “apparent Kd” value came to 0.00658 µM under setting [3] and 0.00775 µM under setting [4].
With “UGUCGGAGCAGAGGAUAUAUACAUGAGGAUCACCCAUGUAAAUGGAAUAGCUGGAAACAGCAAGUAUAGAAGGCUGCUCCGACA”, the “apparent Kd” value under setting [3] was 0.0374 µM and the “apparent Kd” value under setting [4] is 0.112 µM.
On the same counts, the results for “UGCGGCGCGGGCCACCGCAGGGCCAGAAGGACAUGAGGAUCACCCAUGUGGCAGGACAGGGCGGUGUAGGAUAUGGCAGGCUGG” are 0.0167 µM and 0.0208 µM.
The matching figures for “GGUGGACAUGAGGAUCACCCAUGUGAGGAUAUCGGCUAUCUUGUCGCUGUCGGUUGCUCGAGAAGGCACAUUGU”: 0.0788 µM and 0.128 µM.
“CUCAGACAUGAGGAUCACCCAUGUGAGGAUAUGAUGCGAUCGUCGAAAGACGAUAGCAUCAGAAGGUACAAAUG”: the “apparent Kd” value amounted to 0.0531 µM under setting [3] and 0.0405 µM under setting [4].
With “GUAUCUUACCAAGGAUAUUUACGAUUAGUGUAGACAUGAGGAUCACCCAUGUGGCCUUAGUCACGGGAGAAGGUGGUUUGAUAC”, the “apparent Kd” value under setting [1] was 0.317 µM and the “apparent Kd” value under setting [2] came out at 0.0737 µM.
The matching figures for “AAACACGGACAUGAGGAUCACCCAUGUGGCGAAAGCCUUGGGAGAAGGCCGAUUGCAAAGCAAUCGGAGGAUAUCCAUACCGUG”: 0.0178 µM and 0.00603 µM.
For “GCAUUUAAUACAGGAUAUGUAAGUAUACAUUAGAUUGGUAUAGUCACAACAACAGAAGGGUAGAACAUGAGGAUCACCCAUGUA”, the “apparent Kd” value reads like this: under setting [1], 0.0973 µM; under setting [2], 0.0629 µM.
For “CCUCAGUAAGGAUAUCAGCUUAAGGAGGUGGUAAAGAGAGCUGAGAAGGUACAUGAGGAUCACCCAUGUUAAAA”, the “apparent Kd” value was 0.0911 µM under setting [3] and 0.227 µM under setting [4].
As to “GGUCCACGAGGAUAUCGAUUUUAGUACAUGAGGAUCACCCAUGUUGUCCAGGUUUCGAUUCGAGAAGGCGUGGGCC”, the “apparent Kd” value by setting is: under setting [3], 0.0222 µM; under setting [4], 0.0246 µM.
For the sequence “CAGCGAUAGCUGAAUGGUACAUGGGAGGAUAUGGGUUGACAUGAGGAUCACCCAUGUAAAUAAUACUAGAAGGCCCAUGUACCU”, the “apparent Kd” value under setting [1] was found to be 0.191 µM and the “apparent Kd” value under setting [2] was determined as 0.00938 µM.
Take “CAAAUCUGAGGAUAUCGAUAUUUGUACAUGAGGAUCACCCAUGUCCUAUUUAUAAAAUCCCGAGAAGGCAGUGUAU”: the “apparent Kd” value under setting [3] was 0.0146 µM and the “apparent Kd” value under setting [4] is 0.0229 µM.
For the sequence “AUACCUUAUGAGAAGGCGGUCAUGAAACAUGAUCGAGGAUAUCAUGUAAACAUGAGGAUCACCCAUGUAUGGGUAUUAUGGUAC”, the “apparent Kd” value is, setting by setting: under setting [1], 0.0382 µM; under setting [2], 0.0102 µM.
For the sequence “AACCUAUUACAGAAGGCCAGCUACAUGAGGAUCACCCAUGUCGAGUCAUGGAGGAUAUGUAGUAAUUUACUCGCGGAUGAGUAA”, the “apparent Kd” value reads like this: under setting [1], 0.0238 µM; under setting [2], 0.00535 µM.
The matching figures for “CGUAACUGCAUAGGAUAUUGAUACAUGAGGAUCACCCAUGUUUUUCGGAUUAUAUAUAUACUUAGCAAGAAGGAUGGAGUUACG”: 0.0093 µM and 0.00574 µM.
Take “AUCAUGUCAGGAUAUCUGAUAUGGAUCUUCGGAUCAAGUUCAGAGAAGGGACAUGAGGAUCACCCAUGUCGAAC”: the “apparent Kd” value amounted to 0.025 µM under setting [3] and 0.0424 µM under setting [4].
As to “UGUAUACAUGAGGAUCACCCAUGUAAGGAUAUGCUUUAUUAUUAUUAUUAUUAUUAUUGCAGAAGGUACAUUAU”, the “apparent Kd” value is, setting by setting: under setting [3], 0.0358 µM; under setting [4], 0.0359 µM.
Consider “GUAACGCUUGACAUGAGGAUCACCCAUGUUAGAUUGUUAUGUCAGGAUAUAGUCUAGAAACUAGACUAGAAGGGAUAUGUUGCU”, for which the “apparent Kd” value turned out to be 0.0593 µM under setting [1] and 0.029 µM under setting [2].
Regarding “GCUGGACGAGGAUAUGCAAUCGUGCUUCGGCACGUAAGAUCACAUGAGGAUCACCCAUGUAGAAGGUGUCCAGC”, the “apparent Kd” value amounted to 0.0179 µM under setting [3] and 0.0302 µM under setting [4].
Consider “UUUUUUUUAUGAGGAUAUAUUUUACAUACAAAACAUGAGGAUCACCCAUGUGUUGUCCCAUGUUUAUAGAAGGCAUUUUUUUUU”, for which the “apparent Kd” value under setting [1] worked out at 0.418 µM and the “apparent Kd” value under setting [2] stood at 0.598 µM.
Take “GCGUAUGAGCAGGAUAUCCGACGGGAAUCCAAAGGAGAAGGGCUCACAUGAGGAUCACCCAUGUGGUCCUAAAC”: the “apparent Kd” value by setting is: under setting [3], 0.0202 µM; under setting [4], 0.101 µM.
As to “UUAAAUCAUGUAGGAUAUGCAUGGCGAAGCUACGCAGAAGGACAUGAGGAUCACCCAUGUUAAAGCUACCGAGUACGGUGGCAA”, the “apparent Kd” value under setting [3] turned out to be 0.121 µM and the “apparent Kd” value under setting [4] was found to be 0.193 µM.
“CCGGAUAUGCAGGAUAUCGUAUCGGAAACGAUACGAGAAGGGUAUACAUGAGGAUCACCCAUGUGCCUUACCGG”: the “apparent Kd” value was 0.0197 µM under setting [3] and 0.0219 µM under setting [4].
As to “GUACAACAUGAGGAUCACCCAUGUAUAUAUAUACGAGGAUAUGCAUGUACGAAAGUAUAUGCAGAAGGCGUUGUAC”, the “apparent Kd” value under setting [1] was found to be 0.127 µM and the “apparent Kd” value under setting [2] was 0.0302 µM.
The matching figures for “AUUAUUUCAUGAGGAUAUGGCACCUUAUUGGUGCCAGAAGGCAUGUCUAUUGACAUGAGGAUCACCCAUGUAUUAAAUUAUAUA”: 0.621 µM and 0.0453 µM.
On to “AUCUUUGACUUUACUAGAAUAGGGCAGGAUAUACAUGAGGAUCACCCAUGUUAAGCACGUAAGAGGUAGAAGGGCCCUUGUCAU”, for which the “apparent Kd” value by setting is: under setting [3], 0.0161 µM; under setting [4], 0.0136 µM.
As for “CGUACUGAAGUGAGGAUAUUGUCUCGGAUACGAAACAAGAAGGCACAUGAGGAUCACCCAUGUUGACAGUACGA”, the “apparent Kd” value under setting [3] turned out to be 0.0158 µM and the “apparent Kd” value under setting [4] stood at 0.0131 µM.
As to “GCAGCUAAUAUUAUACAUGAGGAUCACCCAUGUUACAUGAGUAAGGAUAUUGAUGAUUAUAUAAACAAGAAGGUACGAAGCUGC”, the “apparent Kd” value is, setting by setting: under setting [1], 0.0149 µM; under setting [2], 0.00785 µM.
With “CGAAGCCAAGGAUAUACAUGAGGAUCACCCAUGUGUUCCAGGCAAGCACAGCAGCGACGUAGAAGGUGGCUUCA”, the “apparent Kd” value under setting [3] stood at 0.0176 µM and the “apparent Kd” value under setting [4] is 0.0417 µM.
As for “UGCCUGCAGUCAGGAUAUGAUAACUGGGUAUGGUCUUUGUAACGACAUGAGGAUCACCCAUGUUUUUAGAAGGGACGUGUCAGC”, the “apparent Kd” value is, setting by setting: under setting [3], 0.363 µM; under setting [4], 0.127 µM.
“GUCGUGUUAGGAUAUGGCAACGGCUAGGAAACUAGUUGUUGUUAGAAGGAACAUGAGGAUCACCCAUGUAUGAC”: the “apparent Kd” value is 0.0343 µM under setting [3] and 0.0843 µM under setting [4].
In the case of “GGUUUGCGGCAGGAUAUCCAUCCGCGGUGUGGUGGAGAAGGGCUGACAUGAGGAUCACCCAUGUGCGUCCUGGG”, the “apparent Kd” value by setting is: under setting [3], 0.0338 µM; under setting [4], 0.0717 µM.
On the same counts, the results for “AGUCAGACAGGAUAUACGUGAGUGGAAAAAGUAUGUCCACUACAUGAGGAUCACCCAUGUAGAAGGGUCUGACA” are 0.0177 µM and 0.0146 µM.
Turning to “AAAAAACAUGAGGAUCACCCAUGUGAGGAUAUGCGAAAAAAAAAAAAAAAAAAAAAAAGCAGAAGGCACAAAAA”, the “apparent Kd” value is, setting by setting: under setting [3], 0.0439 µM; under setting [4], 0.0608 µM.
Regarding “UGUGCGUUGAUCUUCGAUCGGUGUACAUGAGGAUCACCCAUGUAGGAUAUUCAAAGACGCAGAUAGGAGAAGGACAUCGGAUUA”, the “apparent Kd” value under setting [3] was 0.0192 µM and the “apparent Kd” value under setting [4] was determined as 0.0172 µM.

What is called apparent Kd is the concentration giving half-maximal binding under the conditions of the assay.
